HIV Rev-RRE inh: HIV Rev-RRE protein-RNA interaction inhibition | P05866 | Rev peptide-RRE RNA binding, FRET | inhibition, % at 8 µM | actives 0.79% (n = 97,000) | AID 704;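 active = inhibition above the screen-wide mean plus 3 SD, cut at about 35% in these data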;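 note: 0% = median DMSO wells and 100% = median Neomycin B control wells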
Target sequence (P05866 whole entry, looked up): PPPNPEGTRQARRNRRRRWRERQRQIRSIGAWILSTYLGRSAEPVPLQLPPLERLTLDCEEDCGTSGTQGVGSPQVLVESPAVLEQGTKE
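Probe or stimulus: fluorescein-Rev peptide as binding partner; assay system: Cy5-tagged RRE RNA duplex with fluorescein-tagged Rev peptide; timing: 5 min compound–RNA preincubation, then 15 min with peptide, 25 °C; medium: HEPES pH 7.5 buffer with KCl, MgCl2, NaCl and EDTA; signal: fluorescein-to-Cy5 FRET, 480 nm excitation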
CYP2C9 activ: CYP2C9 (human) activation; recombinant CYP2C9, luciferin-H conversion, luminescence; stronger effect = higher value; factor 1 = untreated enzyme, 0 = blocked; activation factor at 5 µM; actives 1.4% (n = 96,000);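 active = activation factor of 2 or more for CYP2C9 at a 5 µM dose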;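 note: 0 = sulfaphenazole-blocked wells and 1 = vehicle-only wells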
CYP2C19 act: cytochrome P450 2C19 (human) activation | 96,000 tested, under 10 active | recombinant CYP2C19, luciferin-H EGE luminescence; stronger effect = higher value; 0 = fully inhibited enzyme, 1 = untreated enzyme | P33261 | activation factor at 5 µM;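 active = activation factor of at least 2 at 5 µM in the primary screen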;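 note: 0 = wells with 2.5 mM tranylcypromine and 1 = vehicle-only wells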
Target sequence (P33261 whole entry, looked up): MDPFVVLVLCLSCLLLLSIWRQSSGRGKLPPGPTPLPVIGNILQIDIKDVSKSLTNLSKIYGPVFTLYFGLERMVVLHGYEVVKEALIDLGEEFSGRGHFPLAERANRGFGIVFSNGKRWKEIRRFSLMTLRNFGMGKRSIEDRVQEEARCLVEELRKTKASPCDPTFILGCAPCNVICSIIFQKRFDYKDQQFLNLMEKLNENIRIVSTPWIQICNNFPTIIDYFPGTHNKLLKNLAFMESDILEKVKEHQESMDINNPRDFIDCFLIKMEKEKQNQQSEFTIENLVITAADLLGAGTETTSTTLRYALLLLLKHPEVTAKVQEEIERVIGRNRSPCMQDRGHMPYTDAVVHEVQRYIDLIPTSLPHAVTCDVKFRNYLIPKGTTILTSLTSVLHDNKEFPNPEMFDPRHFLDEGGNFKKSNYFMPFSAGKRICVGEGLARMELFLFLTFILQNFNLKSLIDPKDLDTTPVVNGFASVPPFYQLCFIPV
CYP2C9 inh: human CYP2C9 inhibition; P11712; CYP2C9 Supersomes, luciferin-H conversion, luminescence; inhibition, % at 5 µM; actives 20% (n = 96,000); AID 777;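 active = blocking of liver enzyme CYP2C9 beyond about 50% at 5 µM, limit read from the data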
CYP2C19 inh: human CYP2C19 inhibition; CYP2C19 Supersomes, luciferin-H EGE luminescence, 30 min; inhibition, % at 5 µM; AID 778; actives 21% (n = 96,000); P33261;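 active = CYP2C19 inhibition above a set limit at 5 µM in the primary screen, cut at about 50% in these data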;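 note: plate controls were negative control wells for no effect and 2.5 mM tranylcypromine positive control for full effect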
Cav32 inh: inhibitors of human Cav3.2 T-type calcium channel. actives 4% (n = 100,000). O95180. B-score at 10 µM. Cav3.2-expressing cells, Fluo-4 calcium fluorescence FDSS; stronger effect = lower value. AID 449739;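 active = single-dose well whose peak fluorescence ratio is a statistical outlier from its plate by either plate-standardised score or position-corrected B-score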
An asterisk follows results filed as active; . = no result given. An excerpt weighted towards active compounds, which were near 27% of everything screened.

SMILES | HIV Rev-RRE inh | CYP2C9 activ | CYP2C19 act | CYP2C9 inh | CYP2C19 inh | Cav32 inh
O=C(Nc1ccc2oc(-c3ccccc3)nc2c1)c1ccc2c(c1)OCCO2 | 8 | 0.3 | 0.5 | 66* | 53* | 0.057
COc1cc2c(C(=O)N3CCN(c4cccc(Cl)c4)CC3)cn(CC(C)C)c(=O)c2cc1OC | 2 | 0.4 | 0.7 | 58* | 25 | .
CCc1ccc2[nH]c(=O)c(C(c3nnnn3CC3CCCO3)N3CCN4CCCC4C3)cc2c1 (configuration not stated) | 18 | 1 | 1.1 | -2 | -14 | 0.066
CCCNS(=O)(=O)c1ccc(OCC(=O)NCc2ccco2)cc1 | 2 | 0.7 | 1 | 33 | 4 | 0.047
O=C1CCN(C(=O)c2ccccc2)C2CCCCC12 (configuration not stated) | . | 1.2 | 0.9 | -16 | 13 | 1.3
Cc1ccccc1NC(=O)N1CCCC(c2nc(-c3ccc(C(C)C)cc3)no2)C1 (configuration not stated) | 2 | 0.3 | 0.8 | 70* | 19 | -4.2*
O=c1[nH]cnc2c1N1CCC2CC1 | 8 | 0.8 | 1 | 15 | 1 | 0.73
C/C=C/COC(=O)c1[nH]c2c(c1C)C(=O)CC(c1ccco1)C2 (configuration not stated) | -5 | 0.6 | 0.8 | 39 | 20 | -2.1
O=S(=O)(N/N=C\C=C\c1ccccc1)c1ccc(Br)cc1 | -1 | 0 | 0.5 | 97* | 48 | .
Cc1cccc(NC(=O)C2(c3ccccc3)CC2(Cl)Cl)c1 (configuration not stated) | 1 | 0.5 | 0.4 | 52* | 61* | -8*
Cc1c(NC(=O)C(C)N2CC(C)OC(C)C2)c(=O)n(-c2ccccc2)n1C (configuration not stated) | 5 | 1.1 | 1.1 | -8 | -8 | 0.78
CN(CCc1ccccn1)Cc1ccc(Cl)cc1 | 7 | 1.2 | 0.5 | -24 | 53* | 0.019
CCC(C)(C)n1nnnc1C(c1ccccc1)N1CCN(C2CCCC2)CC1 (configuration not stated) | 1 | . | . | . | . | -0.38
CCCCOC(=O)c1ccc(-c2ccc(/C=N/NC(=S)NCC)o2)cc1 | 3 | 0.8 | 0.9 | 24 | 14 | 0.24
O=C(NCCC1=CCCCC1)C1CCCN(S(=O)(=O)c2cnc[nH]2)C1 (configuration not stated) | 6 | 0.3 | 0 | 66* | 96* | -0.23
COc1ccc(-c2cc(=O)n(-c3nc4ccccc4[nH]3)[nH]2)cc1 | -1 | 0.7 | 1.2 | 28 | -22 | -1.2
Cc1ccc(NC(=O)c2ccccc2)cc1OC(=O)c1ccccc1 | 9 | 0.8 | 0.7 | 21 | 33 | -0.035
COC(=O)c1ccccc1NC(=O)COc1ccccc1 | 4 | 1 | 0.5 | 2 | 53* | -1.4
COc1ccc(CN2CCN(S(=O)(=O)c3ccccc3)CC2)cc1Br | 7 | 0 | 0 | 96* | 99* | -2.5
CCOC(=O)c1c(C)[nH]c(C(=O)OCC(=O)NC2CCS(=O)(=O)C2)c1C (configuration not stated) | 1 | 0.9 | 1.1 | 8 | -11 | 0.26
COC(=O)C1=C(C)N(C)C(=O)NC1c1ccc(C)cc1 (configuration not stated) | 11 | 0.7 | 0.5 | 29 | 54* | 0.37
Cc1ccc(NC(=S)NNC(=O)C2CC2c2ccc(C)cc2)cc1 (configuration not stated) | -2 | . | . | . | . | -6.7*
COc1ccc2nc(-c3ccco3)c(-c3ccco3)nc2c1 | 7 | 0.4 | 0.7 | 56* | 35 | -1.9
CSc1ccccc1C(=O)NCCSC(C)(C)C | 4 | 1.2 | 1.2 | -17 | -16 | 0.16
C=CCOC(=O)/C(=C\c1ccc(OC)cc1)NC(=O)c1ccco1 | 0 | 0.7 | 0.4 | 29 | 55* | .
SMILES | HIV Rev-RRE inh | CYP2C9 activ | CYP2C19 act | CYP2C9 inh | CYP2C19 inh | Cav32 inh
O=C1Nc2ccccc2N=C(c2ccccc2)C1N1CCOCC1 (configuration not stated) | 1 | 0.4 | 0.5 | 59* | 54* | 0.069
N#Cc1nc(COc2ccc(F)cc2)oc1N1CCCC1 | 5 | 0.7 | 0 | 28 | 96* | -2.3
CC(C)CCNC(=O)c1cccc(Cl)c1 | -1 | 0.7 | 0.4 | 28 | 58* | 0.16
Cc1nnc(Sc2nc3c(c(=O)[nH]c(=O)n3C)n2CCCc2ccccc2)s1 | 3 | 0.4 | 0.7 | 60* | 27 | 0.18
CNS(=O)(=O)c1cccc(C(=O)OCC(=O)Nc2ccccc2OC(F)F)c1 | -1 | 1.8 | 0.9 | -82 | 10 | -0.017
O=C(CSc1nnc2ccccn12)Nc1ncc(Cl)cc1Cl | 8 | 1.1 | 1 | -7 | -1 | 0.12
CSc1nc(N)nc(SCC(=O)CC(=O)OC(C)C)c1C#N | 18 | 0.6 | 0.9 | 43 | 12 | -0.098
COc1ccc(N2CCN(C(=O)CN(c3ccccc3)S(=O)(=O)c3ccc(OC)cc3)CC2)cc1 | 0 | 0.9 | 1.2 | 12 | -19 | 0.71
Cc1cc(OCC(=O)Nc2ccc3c(c2)OCCO3)ccc1Cl | . | 0.9 | 0.8 | 15 | 17 | -1
CCOC(=O)C1CCN(C(=O)CN(c2cc(OC)ccc2OC)S(=O)(=O)c2ccccc2)CC1 | . | 0.6 | 0.8 | 45 | 17 | 0.13
Cc1ccc(-n2c(C)cc(C(=O)OCC(=O)N(C)C3CCS(=O)(=O)C3)c2C)cc1 (configuration not stated) | . | 1 | 1 | 4 | -3 | -0.18
COc1cc(C(=O)Sc2ccc(C)cc2)cc(OC)c1OC | 7 | 0.9 | 0.8 | 7 | 19 | .
CCCn1c(SCC(=O)Nc2nonc2C)nnc1-c1ccoc1C | -1 | 1 | 0.5 | -1 | 54* | 1.1
N#Cc1cc2c(nc1SCc1ccc(Cl)cc1)CCCC2 | 18 | . | . | . | . | -0.96
Cc1nn(C(C)C(=O)NCc2ccccc2Cl)c(=O)c2c1sc1ccccc12 (configuration not stated) | 5 | 0 | 0.1 | 97* | 88* | -0.69
CC(C)(C)OC(=O)NC(CCNC=C1C(=O)OC(C)(C)OC1=O)C(=O)O (configuration not stated) | 8 | 0.8 | 1.1 | 15 | -12 | 0.51
O=C(COC(=O)c1cc([N+](=O)[O-])ccc1NCc1ccccc1)NC1CCCc2ccccc21 (configuration not stated) | 12 | 0.3 | 0.8 | 69* | 20 | -0.51
CCSc1nnc(NC(=O)c2cnccn2)s1 | . | 1 | 1.1 | -3 | -6 | 1.2
Cc1cc(NC(=O)CSc2nnc(-c3cccnc3)n2C)no1 | 6 | 1.1 | 1.1 | -6 | -14 | 0.11
Cc1ccc(Oc2ccccc2)c(NC=O)c1 | 6 | 1 | 0.7 | -1 | 30 | -0.085

Bioassay records as filed in PubChem BioAssay.
